Bioassay records from PubChem.
An excerpt weighted towards active compounds, which were near 2.1% of everything screened.
SUMO1-SIM PPI: modulators of SUMO1 protein-protein interactions, primary screen, biochemical, uHTS; Small ubiquitin-related modifier 1 (Homo sapiens), P63165; SUMO1 binding to a labelled peptide, TR-FRET, 1 h; inhibition, % at 20 µM; 0.33% of 360,000 active; in the data active means inhibition above about 37%
Target sequence (P63165 whole entry, looked up): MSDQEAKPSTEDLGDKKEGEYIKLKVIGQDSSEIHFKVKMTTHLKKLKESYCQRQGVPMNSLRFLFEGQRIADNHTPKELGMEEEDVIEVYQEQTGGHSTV
DNMT1 block: human DNMT1 methyltransferase inhibitors, primary screen, biochemical, molecular beacon, fluorescence, HinP1I cleavage, uHTS | inhibition (reported as % activation of signal), % at 10 µM | DNA (cytosine-5)-methyltransferase 1 (Homo sapiens), P26358 | 0.83% of 360,000 active; in the data active means inhibition above about 50%
GRK2 aptamer HTS: compounds blocking aptamer binding on GRK2 – biochemical, human GRK2, bead flow cytometry, HTS, primary screen; Beta-adrenergic receptor kinase 1 (Homo sapiens), P25098; FAM-aptamer displacement from GRK2; inhibition of aptamer binding, % at 10 µM; 0.59% of 330,000 active;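 active means inhibition of aptamer binding above 40%, roughly 3 SD of noise, on plates passing a quality check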;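 further: median bead fluorescence of bound FAM aptamer so fluorescent compounds give negative values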
LMPTP block: LMPTP phosphatase inhibitors, primary screen, biochemical, fluorescence intensity, uHTS; Low molecular weight phosphotyrosine protein phosphatase (Homo sapiens), P24666; recombinant LMPTP-A, OMFP fluorogenic substrate; inhibition, % at 20 µM; 0.22% of 360,000 active;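 active means compounds that cut the enzyme signal by at least half of the control window in the single-dose screen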
Target sequence (P24666 whole entry, looked up): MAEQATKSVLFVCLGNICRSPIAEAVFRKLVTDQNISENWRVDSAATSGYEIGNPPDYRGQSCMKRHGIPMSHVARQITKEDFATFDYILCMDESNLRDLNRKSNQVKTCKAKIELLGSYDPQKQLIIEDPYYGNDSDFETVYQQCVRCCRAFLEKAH
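Buffer or medium: Bis-Tris pH 6.0, DTT, detergent; Assay system: LMPTP-A enzyme; Quantity: 0.625 nM enzyme; Detection: endpoint fluorescence intensity; Times: 50 min dark incubation at room temperature; Controls: substrate-only low control, DMSO enzyme-plus-substrate high control; Doses: single 20 µM dose; Read-out: percent inhibition versus substrate-only and uninhibited controls; Reagent: 400 µM OMFP.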
Scp-1 inhibitor: Scp-1 phosphatase inhibitors, primary screen, biochemical, colorimetric, uHTS. inhibition, % at 20 µM. Carboxy-terminal domain RNA polymerase II polypeptide A small phosphatase 1 (Homo …. Recombinant Scp1, phosphopeptide, malachite green phosphate absorbance. 0.88% of 340,000 active;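 active means inhibition above about 50% at 20 µM, limit read from the data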
Target sequence (Q9GZU7 76-261 limits assumed): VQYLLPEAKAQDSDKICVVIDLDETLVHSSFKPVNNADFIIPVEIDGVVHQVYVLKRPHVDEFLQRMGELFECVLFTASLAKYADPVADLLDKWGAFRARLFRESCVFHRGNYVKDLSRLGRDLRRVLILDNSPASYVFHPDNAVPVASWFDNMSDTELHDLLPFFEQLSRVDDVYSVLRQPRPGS
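Incubation: 45 min enzyme reaction at room temperature / System: truncated SCP-1 phosphatase (76-261aa) / Reagent: Phospho 17-mer peptide substrate / Buffer or medium: Acidic Tris acetate buffer with magnesium and detergent / Signal: absorbance at 630 nm / Doses: one concentration, 20 µM, with 1.0% DMSO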
STEP inh: STEP phosphatase inhibitors, primary screen, biochemical, fluorescence intensity, uHTS; 0.25% of 360,000 active; recombinant STEP, OMFP fluorogenic substrate; AID 588621, 2011; Tyrosine-protein phosphatase non-receptor type 5 (Homo sapiens), P54829; inhibition, % at 20 µM;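 active means inhibition at 20 µM, scaled per plate between control wells, above about 37%, limit read from the data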
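Also added – OMFP at 25 µM · Test system – STEP tyrosine phosphatase · Technique – FITC-channel fluorescence of OMFP product · Schedule – 20 min at room temperature, dark · Evaluation – control-normalized % inhibition with plate pattern correction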
GRK2 inh confirm: GRK2 aptamer-displacing inhibitors, retest, confirmation, biochemical, cherry pick 1, bead flow cytometry. shares compounds with GRK2 aptamer HTS. AID 504451, 2011. bead-bound GRK2, FAM-aptamer displacement. aptamer displacement, % at 10 µM. 4% of 2,000 active;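 active means aptamer displacement above 40%, near three times the noise of non-fluorescent compounds, on plates passing quality checks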;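 further: negative values mostly reflect intrinsic compound fluorescence rather than true enhancement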
FAM quench CP1: quenches fluorescent RNA aptamer, GRK2 hit artifact. shares compounds with GRK2 aptamer HTS. Carboxyfluorescein RNA aptamer on beads, flow cytometry quenching; stronger effect = lower value. fluorescence response (% of DMSO), % at 10 µM. 2,000 tested, under 10 active. AID 504580;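 active means compounds that quench the bead-bound fluorescent RNA probe, cutting fluorescence to under half of the solvent control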;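 further: counterscreen run without GRK2 so only probe quenching by compound is measured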
A number is an active result.

Results for O=C(COC(=O)c1cccc(S(=O)(=O)N2CCCC2)c1)Nc1ccc(Cl)cc1 ?
SUMO1-SIM PPI: inactive; DNMT1 block: inactive; LMPTP block: inactive; STEP inh: inactive

Results for Cc1sc2ncnc(N3CCC(C(=O)Nc4ccc(OC(F)F)c(Cl)c4)CC3)c2c1C ?
SUMO1-SIM PPI: inactive; DNMT1 block: inactive; GRK2 aptamer HTS: inactive; LMPTP block: inactive; Scp-1 inhibitor: inactive; STEP inh: inactive

Results for Cc1nc(Oc2cccc(Cl)c2)c2oc3ccccc3c2n1 ?
SUMO1-SIM PPI: inactive; DNMT1 block: inactive; GRK2 aptamer HTS: 41; LMPTP block: inactive; Scp-1 inhibitor: inactive; STEP inh: inactive; GRK2 inh confirm: inactive; FAM quench CP1: inactive

Results for C/C(=N\Nc1cc(C)nc(-c2ccccc2O)n1)c1ccccc1 ?
SUMO1-SIM PPI: inactive; DNMT1 block: inactive; GRK2 aptamer HTS: inactive; LMPTP block: inactive; Scp-1 inhibitor: inactive; STEP inh: inactive

What do the screens show for `Cc1cc(=O)oc2cc(OCC(=O)Nc3nccs3)ccc12`?
SUMO1-SIM PPI: inactive; DNMT1 block: inactive; GRK2 aptamer HTS: 57.0; LMPTP block: inactive; Scp-1 inhibitor: inactive; STEP inh: inactive; GRK2 inh confirm: inactive; FAM quench CP1: inactive

How did CCOCCCNC(=O)C1(O)c2cc(Br)ccc2NC(=O)N1c1ccc(OCC)cc1 (centres undefined) do in these assays?
SUMO1-SIM PPI: inactive; DNMT1 block: inactive; GRK2 aptamer HTS: 61; LMPTP block: inactive; Scp-1 inhibitor: inactive; STEP inh: inactive; GRK2 inh confirm: inactive; FAM quench CP1: inactive

Results for CCOC(=O)C1(C)CCCN1C(=O)c1cccs1 (centres undefined) ?
SUMO1-SIM PPI: inactive; DNMT1 block: inactive; LMPTP block: inactive; STEP inh: inactive

Results for O=C(O)c1c2c(nc3ccc(S(=O)(=O)N4CCC(C(=O)N5CCCCC5)CC4)cc13)CCCC2 ?
SUMO1-SIM PPI: inactive; DNMT1 block: inactive; GRK2 aptamer HTS: 84; LMPTP block: inactive; Scp-1 inhibitor: inactive; STEP inh: inactive; GRK2 inh confirm: inactive; FAM quench CP1: inactive

What do the screens show for `CN(C)c1ccc(/C=C/c2nc3ccccc3c(=O)n2-c2ccc(C(=O)O)cc2)cc1`?
SUMO1-SIM PPI: inactive; DNMT1 block: inactive; GRK2 aptamer HTS: inactive; LMPTP block: inactive; Scp-1 inhibitor: 64.1; STEP inh: inactive; GRK2 inh confirm: inactive; FAM quench CP1: inactive

Results for CC1(C)Cc2c(sc3[nH]c(=S)n(Cc4ccco4)c(=O)c23)CO1 ?
SUMO1-SIM PPI: inactive; DNMT1 block: inactive; GRK2 aptamer HTS: inactive; LMPTP block: inactive; Scp-1 inhibitor: inactive; STEP inh: inactive

How did C#CCn1c(=O)cc(C)c2ccccc21 do in these assays?
SUMO1-SIM PPI: inactive; DNMT1 block: inactive; GRK2 aptamer HTS: 47.0; LMPTP block: inactive; Scp-1 inhibitor: inactive; STEP inh: inactive; GRK2 inh confirm: inactive; FAM quench CP1: inactive

What do the screens show for `CN1C(=O)C(C)(C)c2cc(S(=O)(=O)N3CCCC(C(=O)NCc4ccccc4Cl)C3)ccc21` (centres undefined)?
SUMO1-SIM PPI: inactive; DNMT1 block: inactive; GRK2 aptamer HTS: inactive; LMPTP block: inactive; Scp-1 inhibitor: inactive; STEP inh: inactive; GRK2 inh confirm: inactive; FAM quench CP1: inactive

What do the screens show for `CCCCC(=O)N(C)c1c(CC)nc2c(OCC(=O)N(C)C)cccn12`?
SUMO1-SIM PPI: inactive; DNMT1 block: inactive; LMPTP block: inactive; STEP inh: inactive

How did Cc1occc1C(=O)Nc1cccc(C(=O)NCc2ccccc2)c1 do in these assays?
SUMO1-SIM PPI: inactive; DNMT1 block: inactive; GRK2 aptamer HTS: inactive; LMPTP block: inactive; Scp-1 inhibitor: inactive; STEP inh: inactive; GRK2 inh confirm: inactive; FAM quench CP1: inactive

What do the screens show for `Cc1cc2cc(CNC(=O)c3ccc(Br)o3)ccc2n1C`?
SUMO1-SIM PPI: inactive; DNMT1 block: inactive; GRK2 aptamer HTS: 73; LMPTP block: inactive; Scp-1 inhibitor: inactive; STEP inh: inactive; GRK2 inh confirm: inactive; FAM quench CP1: inactive

What do the screens show for `COc1ccc(CNC(=O)c2ccc(-n3ccnc3)c3ccoc23)cc1OC`?
SUMO1-SIM PPI: inactive; DNMT1 block: inactive; LMPTP block: inactive; STEP inh: inactive

Results for COc1ccc(-n2nc(C(=O)NCc3cc(OC)ccc3OC)c3c4ccccc4n(C)c3c2=O)cc1 ?
SUMO1-SIM PPI: inactive; DNMT1 block: inactive; GRK2 aptamer HTS: 77; LMPTP block: inactive; Scp-1 inhibitor: inactive; STEP inh: inactive; GRK2 inh confirm: inactive; FAM quench CP1: inactive

How did Cc1ccc(CNC(=O)C2CCCN(S(=O)(=O)c3cccnc3)C2)cc1 (centres undefined) do in these assays?
SUMO1-SIM PPI: inactive; DNMT1 block: inactive; GRK2 aptamer HTS: inactive; LMPTP block: inactive; Scp-1 inhibitor: inactive; STEP inh: inactive

How did Cc1cccc(-n2c(N)c(C(=O)NCCN3CCOCC3)c3nc4ccccc4nc32)c1 do in these assays?
GRK2 aptamer HTS: 100; Scp-1 inhibitor: inactive; GRK2 inh confirm: inactive; FAM quench CP1: inactive

Results for CCCNC(=O)CSc1nnc(NC(=O)C2CC(=O)N(c3ccccc3OC)C2)s1 (centres undefined) ?
SUMO1-SIM PPI: inactive; DNMT1 block: inactive; LMPTP block: inactive; STEP inh: inactive

Results for CCOC(=O)C1=CCN(S(=O)(=O)c2ccccc2C)C1c1ccc(C)cc1 (centres undefined) ?
SUMO1-SIM PPI: inactive; DNMT1 block: inactive; LMPTP block: inactive; STEP inh: inactive

What do the screens show for `COc1cc(C(=O)NCCCN2CCCC2=O)cc(OC)c1OC`?
SUMO1-SIM PPI: inactive; DNMT1 block: inactive; GRK2 aptamer HTS: 94.0; LMPTP block: inactive; Scp-1 inhibitor: inactive; STEP inh: inactive; GRK2 inh confirm: inactive; FAM quench CP1: inactive
